Measurements reported in ChEMBL document CHEMBL1125116 (J Med Chem, 1990).

Tests used:
Type in all cases: ADME, organism-based
Rattus norvegicus [1] = assay: Biodistribution of [125I]IBF in blood was determined in rats 15 minutes after intraveneous injection; conditions: in vivo, iv, 0.25 h
Procedure, shortened: (§1)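 Male Sprague–Dawley rats (225–300 g) with free access to food and water. Under halothane anesthesia they received [125I]IBF (8–10 μCi in 0.2 mL saline) into the femoral vein. Rats were killed by cardiac excision under halothane at the stated time. Organs were weighed and gamma-counted, and % dose/organ was taken against diluted aliquots of the injectate. Blood was assumed to be 7% of body weight and muscle 40%.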

Rattus norvegicus [2] = assay: Biodistribution of [125I]-IBF in blood was determined in rats 2 minutes after intraveneous injection; conditions: in vivo, iv; procedure, shortened: as §1
Rattus norvegicus [3] = assay: Biodistribution of [125I]IBF in blood was determined in rats 30 minutes after intraveneous injection; conditions: in vivo, iv, 0.5 h; procedure, shortened: as §1
Rattus norvegicus [4] = assay: Biodistribution of [125I]-IBF in blood was determined in rats 60 minutes after intraveneous injection; conditions: in vivo, iv, 1 h; procedure, shortened: as §1
Rattus norvegicus [5] = assay: Biodistribution of [125I]IBF in blood was determined in rats 120 minutes after intraveneous injection; conditions: in vivo, iv, 2 h; procedure, shortened: as §1
Rattus norvegicus [6] = assay: Biodistribution of [125I]IBF in brain was determined in rats 15 minutes after intraveneous injection; conditions: in vivo, iv, 0.25 h; procedure, shortened: as §1
Rattus norvegicus [7] = assay: Biodistribution of [125I]IBF in brain was determined in rats 2 minutes after intraveneous injection; conditions: in vivo, iv; procedure, shortened: as §1
Rattus norvegicus [8] = assay: Biodistribution of [125I]IBF in brain was determined in rats 60 minutes after intraveneous injection; conditions: in vivo, iv, 1 h; procedure, shortened: as §1
Rattus norvegicus [9] = assay: Biodistribution of [125I]IBF in brain was determined in rats 120 minutes after intraveneous injection; conditions: in vivo, iv, 2 h; procedure, shortened: as §1
Rattus norvegicus [10] = assay: Biodistribution of [125I]IBF in brain/blood was determined in rats 15 minutes after intraveneous injection; conditions: in vivo, iv, 0.25 h
Rattus norvegicus [11] = assay: Biodistribution of [125I]IBF in brain/blood was determined in rats 2 minutes after intraveneous injection; conditions: in vivo, iv
Rattus norvegicus [12] = assay: Biodistribution of [125I]IBF in brain/blood was determined in rats 30 minutes after intraveneous injection; conditions: in vivo, iv, 0.5 h
Rattus norvegicus [13] = assay: Biodistribution of [125I]IBF in brain/blood was determined in rats 60 minutes after intraveneous injection; conditions: in vivo, iv, 1 h
Rattus norvegicus [14] = assay: Biodistribution of [125I]IBF in brain/blood was determined in rats 120 minutes after intraveneous injection; conditions: in vivo, iv, 2 h
Rattus norvegicus [15] = assay: Biodistribution of [125I]IBF in heart was determined in rats 15 minutes after intraveneous injection; conditions: in vivo, iv, 0.25 h; procedure, shortened: as §1
Rattus norvegicus [16] = assay: Biodistribution of [125I]IBF in heart was determined in rats 2 minutes after intraveneous injection; conditions: in vivo, iv; procedure, shortened: as §1
Rattus norvegicus [17] = assay: Biodistribution of [125I]-IBF in heart was determined in rats 30 minutes after intraveneous injection; conditions: in vivo, iv, 0.5 h; procedure, shortened: as §1
Rattus norvegicus [18] = assay: Biodistribution of [125I]-IBF in heart was determined in rats 120 minutes after intraveneous injection; conditions: in vivo, iv, 2 h; procedure, shortened: as §1
Rattus norvegicus [19] = assay: Biodistribution of [125I]IBF in kidney was determined in rats 15 minutes after intraveneous injection; conditions: in vivo, iv, 0.25 h; procedure, shortened: as §1
Rattus norvegicus [20] = assay: Biodistribution of [125I]IBF in kidney was determined in rats 2 minutes after intraveneous injection; conditions: in vivo, iv; procedure, shortened: as §1
Rattus norvegicus [21] = assay: Biodistribution of [125I]IBF in kidney was determined in rats 30 minutes after intraveneous injection; conditions: in vivo, iv, 0.5 h; procedure, shortened: as §1
Rattus norvegicus [22] = assay: Biodistribution of [125I]IBF in kidney was determined in rats 60 minutes after intraveneous injection; conditions: in vivo, iv, 1 h; procedure, shortened: as §1
Rattus norvegicus [23] = assay: Biodistribution of [125I]IBF in kidney was determined in rats 120 minutes after intraveneous injection; conditions: in vivo, iv, 2 h; procedure, shortened: as §1
Rattus norvegicus [24] = assay: Biodistribution of [125I]IBF in liver was determined in rats 15 minutes after intraveneous injection; conditions: in vivo, iv, 0.25 h; procedure, shortened: as §1
Rattus norvegicus [25] = assay: Biodistribution of [125I]IBF in liver was determined in rats 2 minutes after intraveneous injection; conditions: in vivo, iv; procedure, shortened: as §1
Rattus norvegicus [26] = assay: Biodistribution of [125I]IBF in liver was determined in rats 30 minutes after intraveneous injection; conditions: in vivo, iv, 0.5 h; procedure, shortened: as §1
Rattus norvegicus [27] = assay: Biodistribution of [125I]IBF in srtiatum was determined in rats 15 minutes after intraveneous injection; conditions: in vivo, iv, 0.25 h
Rattus norvegicus [28] = assay: Biodistribution of [125I]IBF in striatum was determined in rats 2 minutes after intraveneous injection; conditions: in vivo, iv
Procedure, shortened: (§2)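 Male Sprague–Dawley rats (225–300 g) with free access to food and water were anesthetized with halothane. Each received 0.2 mL saline containing 8–10 μCi [125I]IBF into the femoral vein and was killed by cardiac excision under halothane at set times. Organs were weighed and gamma-counted, and uptake was calculated against diluted aliquots of the injected dose.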

Rattus norvegicus [29] = assay: Biodistribution of [125I]IBF in striatum was determined in rats 30 minutes after intraveneous injection; conditions: in vivo, iv, 0.5 h; procedure, shortened: as §2
Rattus norvegicus [30] = assay: Biodistribution of [125I]IBF in striatum was determined in rats 60 minutes after intraveneous injection; conditions: in vivo, iv, 1 h; procedure, shortened: as §2

Work on `CCN1CCC[C@H]1CNC(=O)c1cc(I)cc2c1OCC2` yielded a Dose/organ (Rattus norvegicus [1]) of 1.8%, a Dose/organ (Rattus norvegicus [2]) of 3.5% and a Dose/organ (Rattus norvegicus [3]) of 1.26%. The Dose/organ (Rattus norvegicus [4]) was 0.98%, the Dose/organ (Rattus norvegicus [5]) was 0.23% and the Dose/organ (Rattus norvegicus [6]) was 0.54%. For the same compound, the Dose/organ (Rattus norvegicus [7]) was 0.98%, the Dose/organ (Rattus norvegicus [8]) was 0.17% and the Dose/organ (Rattus norvegicus [9]) was 0.07%. It also gave a Dose/organ (Rattus norvegicus [10]) of 3.01, a Dose/organ (Rattus norvegicus [11]) of 2.64 and a Dose/organ (Rattus norvegicus [12]) of 2.26. It also gave a Dose/organ (Rattus norvegicus [13]) of 1.9, a Dose/organ (Rattus norvegicus [14]) of 1.53 and a Dose/organ (Rattus norvegicus [15]) of 0.2%. For the same compound, the Dose/organ (Rattus norvegicus [16]) was 0.81%, the Dose/organ (Rattus norvegicus [17]) was 0.11% and the Dose/organ (Rattus norvegicus [18]) was 0.02%. It also gave a Dose/organ (Rattus norvegicus [19]) of 2.92%, a Dose/organ (Rattus norvegicus [20]) of 7.58% and a Dose/organ (Rattus norvegicus [21]) of 1.58%. The Dose/organ (Rattus norvegicus [22]) was 1.01%, the Dose/organ (Rattus norvegicus [23]) was 0.68% and the Dose/organ (Rattus norvegicus [24]) was 16.16%. For the same compound, the Dose/organ (Rattus norvegicus [25]) was 16.32%, the Dose/organ (Rattus norvegicus [26]) was 11.59% and the Dose/organ (Rattus norvegicus [27]) was 0.842%. It also gave a Dose/organ (Rattus norvegicus [28]) of 0.743%, a Dose/organ (Rattus norvegicus [29]) of 0.66% and a Dose/gram (Rattus norvegicus [30]) of 0.705 % dose/g.
